In ChEMBL document CHEMBL3351868, “Structure-affinity relationships and pharmacological characterization of new alkyl-resorcinol cannabinoid receptor ligands: Identification of a dual cannabinoid receptor/TRPA1 channel agonist” (Bioorg Med Chem, 2014):
Activity calls are given as the source filed them. No cut-off for these calls is given here.

How the values were obtained:
[1] = Cytotoxicity against mouse NIH/3T3 cells after 24 hrs by neutral red assay; type: cell-based; details: NIH3T3, 24 h
In short: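 NIH3T3 mouse fibroblasts in DMEM with 10% FCS were seeded and after 24 h exposed to compound in DMSO (5-200 µM, six replicates) for 24 h. Viability measured by neutral red uptake (3 h dye incubation, then acetic acid/ethanol extraction). IC50 derived.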

[2] = target: T1, Transient receptor potential cation channel subfamily A member 1 (Rattus norvegicus, UniProt Q6RI86); assay: Antagonist activity at rat recombinant TRPA1 expressed in HEK293 cells assessed as reduction in isothiocynate-induced increase in intracellular calcium response by fluorescence assay; type: cell-based
T1 sequence (Q6RI86 whole entry): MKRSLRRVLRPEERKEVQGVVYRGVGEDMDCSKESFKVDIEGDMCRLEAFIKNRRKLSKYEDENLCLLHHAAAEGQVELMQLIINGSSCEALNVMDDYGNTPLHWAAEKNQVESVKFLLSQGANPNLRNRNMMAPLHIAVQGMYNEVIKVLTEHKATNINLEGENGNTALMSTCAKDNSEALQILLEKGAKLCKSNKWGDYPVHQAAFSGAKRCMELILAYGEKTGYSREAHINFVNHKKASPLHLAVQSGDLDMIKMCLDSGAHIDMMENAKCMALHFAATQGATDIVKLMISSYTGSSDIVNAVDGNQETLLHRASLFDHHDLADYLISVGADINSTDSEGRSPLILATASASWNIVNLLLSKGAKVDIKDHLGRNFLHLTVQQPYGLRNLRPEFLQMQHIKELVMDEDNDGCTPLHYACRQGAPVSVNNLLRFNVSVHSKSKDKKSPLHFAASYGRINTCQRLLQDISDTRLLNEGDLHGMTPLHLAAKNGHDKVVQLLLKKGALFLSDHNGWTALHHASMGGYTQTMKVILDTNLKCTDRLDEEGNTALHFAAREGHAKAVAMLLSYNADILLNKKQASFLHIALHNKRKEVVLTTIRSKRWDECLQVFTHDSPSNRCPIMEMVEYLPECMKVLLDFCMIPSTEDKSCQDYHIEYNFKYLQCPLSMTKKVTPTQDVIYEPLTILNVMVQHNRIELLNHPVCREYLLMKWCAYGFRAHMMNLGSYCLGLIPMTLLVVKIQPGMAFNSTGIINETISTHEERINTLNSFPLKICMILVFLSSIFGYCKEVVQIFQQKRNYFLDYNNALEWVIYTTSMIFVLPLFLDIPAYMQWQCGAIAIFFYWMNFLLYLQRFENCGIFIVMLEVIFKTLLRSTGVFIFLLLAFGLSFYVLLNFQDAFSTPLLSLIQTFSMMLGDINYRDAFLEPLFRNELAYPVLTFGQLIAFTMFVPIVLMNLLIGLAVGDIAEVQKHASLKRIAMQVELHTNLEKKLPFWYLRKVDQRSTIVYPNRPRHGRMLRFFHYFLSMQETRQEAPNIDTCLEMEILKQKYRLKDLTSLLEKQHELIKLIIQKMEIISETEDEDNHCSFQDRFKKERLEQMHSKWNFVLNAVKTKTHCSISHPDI
In short: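 Rat TRPA1-HEK293 cells loaded with Fluo-4 in Tyrode's buffer pH 7.4, 25 °C. Compound given as a 5 min pre-incubation before 100 µM allyl isothiocyanate. IC50 for half-maximal inhibition of the agonist-evoked [Ca2+]i rise, n=3.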

Mus musculus [3] = assay: Antinociceptive activity in Swiss-Webster mouse assessed as reduction in second phase of formalin-induced nociceptive behavior at 4 mg/kg, ip after 40 mins; type: functional, organism-based; design: dose 4 mg/kg
In short: (§1)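 Mice received compound or vehicle (0.9% NaCl) i.p. 10 min before formalin (1.25%) injected subcutaneously into the hind paw. Lifting, favouring, licking, shaking and flinching were scored blind as total duration per 5-min bin over 60 min. 8-10 animals per group; one-way ANOVA with Bonferroni test.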

Mus musculus [4] = assay: Toxicity in Swiss-Webster mouse formalin-induced pain model assessed as induction of abdominal writhing at >4 mg/kg, ip; type: organism-based, Abdomen; details: in vivo; in short: as §1
Homo sapiens [5] = species on record: Homo sapiens; assay: Selectivity index, ratio of Ki for human recombinant CB1 receptor to Ki for human recombinant CB2 receptor
[6] = target: T2, Transient receptor potential cation channel subfamily V member 1 (Homo sapiens, UniProt Q8NER1); assay: Antagonist activity against human recombinant TRPV1 expressed in HEK293 cells assessed as reduction in capsaicin-induced intracellular calcium response pre-incubated 5 mins before capsaicin addition by fluorescence assay; type: cell-based
T2 sequence (Q8NER1 whole entry): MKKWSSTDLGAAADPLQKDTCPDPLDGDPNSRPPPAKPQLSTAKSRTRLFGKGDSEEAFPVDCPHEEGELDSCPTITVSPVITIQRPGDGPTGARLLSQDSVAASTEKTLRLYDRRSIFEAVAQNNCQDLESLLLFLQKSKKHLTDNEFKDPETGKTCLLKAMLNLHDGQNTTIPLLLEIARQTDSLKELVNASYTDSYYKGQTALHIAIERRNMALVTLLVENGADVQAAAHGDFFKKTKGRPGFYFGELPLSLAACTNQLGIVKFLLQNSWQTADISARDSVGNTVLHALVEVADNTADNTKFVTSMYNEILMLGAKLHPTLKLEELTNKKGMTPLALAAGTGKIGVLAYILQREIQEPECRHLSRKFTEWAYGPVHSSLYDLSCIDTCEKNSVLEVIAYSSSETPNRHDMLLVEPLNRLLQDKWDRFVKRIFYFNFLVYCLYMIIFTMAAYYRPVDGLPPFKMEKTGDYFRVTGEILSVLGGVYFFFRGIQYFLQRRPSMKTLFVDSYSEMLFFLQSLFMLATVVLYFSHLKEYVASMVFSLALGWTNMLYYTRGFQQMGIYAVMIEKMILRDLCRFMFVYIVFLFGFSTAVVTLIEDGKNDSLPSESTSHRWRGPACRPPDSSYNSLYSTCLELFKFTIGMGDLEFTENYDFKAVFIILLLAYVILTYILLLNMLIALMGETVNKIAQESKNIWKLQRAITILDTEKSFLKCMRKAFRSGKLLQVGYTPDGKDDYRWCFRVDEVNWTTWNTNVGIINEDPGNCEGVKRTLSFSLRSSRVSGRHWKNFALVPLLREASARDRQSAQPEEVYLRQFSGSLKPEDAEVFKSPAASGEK
In short: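 Human TRPV1-HEK293 cells loaded with Fluo-4 in Tyrode's buffer pH 7.4, 25 °C. Compound added 5 min before 0.1 µM capsaicin. IC50 taken as half-maximal inhibition of the capsaicin-induced [Ca2+]i rise, n=3.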

Cannabinoid receptor 2 [7] = target: T3, Cannabinoid receptor 2 (Homo sapiens, UniProt P34972); assay: Displacement of [3H]CP-55,940 from human recombinant CB2 receptor expressed in HEK293 cell membranes
T3 sequence (P34972 whole entry): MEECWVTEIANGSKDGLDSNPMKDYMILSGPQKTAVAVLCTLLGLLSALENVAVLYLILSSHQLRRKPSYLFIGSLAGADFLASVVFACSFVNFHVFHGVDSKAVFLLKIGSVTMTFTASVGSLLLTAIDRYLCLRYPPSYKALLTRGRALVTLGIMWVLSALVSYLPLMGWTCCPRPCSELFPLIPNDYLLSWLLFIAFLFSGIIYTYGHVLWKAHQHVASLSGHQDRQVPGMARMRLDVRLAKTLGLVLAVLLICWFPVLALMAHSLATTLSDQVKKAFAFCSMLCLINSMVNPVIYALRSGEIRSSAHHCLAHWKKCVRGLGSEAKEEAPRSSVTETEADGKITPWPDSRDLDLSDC

[8] = target: T1, Transient receptor potential cation channel subfamily A member 1; assay: Agonist activity at rat recombinant TRPA1 expressed in HEK293 cells assessed as increase in intracellular calcium level by fluorescence assay; type: cell-based
In short: (§2)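 HEK293 cells stably expressing rat TRPA1 were loaded with Fluo-4-AM (4 µM, 1 h, room temperature). Cells stirred in Tyrode's buffer pH 7.4; [Ca2+]i fluorescence read at ex 488/em 516 nm, 25 °C. Wild-type HEK293 response subtracted. Efficacy as percent of 100 µM allyl isothiocyanate. EC50 from sigmoidal fit, n=3.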

[9] = target: T2, Transient receptor potential cation channel subfamily V member 1; assay: Agonist activity at human recombinant TRPV1 expressed in HEK293 cells assessed as increase in intracellular calcium level by fluorescence assay; type: cell-based
In short: (§3)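 HEK293 cells stably expressing human TRPV1 were loaded with Fluo-4-AM (4 µM, 1 h, room temperature). Cells stirred in Tyrode's buffer pH 7.4; fluorescence read at ex 488/em 516 nm, 25 °C. Wild-type HEK293 response subtracted. Efficacy as percent of 4 µM ionomycin. EC50 from sigmoidal fit, n=3.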

[10] = target: T2, Transient receptor potential cation channel subfamily V member 1; assay: Agonist activity at human recombinant TRPV1 expressed in HEK293 cells assessed as increase in intracellular calcium level by fluorescence assay relative to ionomycin; type: cell-based; in short: as §3
Cannabinoid receptor 1 [11] = target: T4, Cannabinoid receptor 1 (Homo sapiens, UniProt P21554); assay: Displacement of [3H]CP-55,940 from human recombinant CB1 receptor expressed in HEK293 cell membranes
T4 sequence (P21554 whole entry): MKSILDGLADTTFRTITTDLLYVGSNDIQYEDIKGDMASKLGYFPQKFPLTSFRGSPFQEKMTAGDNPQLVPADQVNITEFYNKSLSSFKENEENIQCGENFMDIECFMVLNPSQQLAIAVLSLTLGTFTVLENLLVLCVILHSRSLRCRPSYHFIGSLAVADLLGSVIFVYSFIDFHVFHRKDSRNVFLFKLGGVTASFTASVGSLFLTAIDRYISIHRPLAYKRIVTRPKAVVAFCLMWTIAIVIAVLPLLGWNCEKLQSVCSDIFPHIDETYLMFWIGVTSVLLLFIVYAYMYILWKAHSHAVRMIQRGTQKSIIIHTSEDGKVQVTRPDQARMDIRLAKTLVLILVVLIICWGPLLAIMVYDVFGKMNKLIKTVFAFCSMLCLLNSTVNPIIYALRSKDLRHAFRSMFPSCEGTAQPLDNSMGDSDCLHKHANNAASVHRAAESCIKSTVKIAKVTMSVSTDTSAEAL

Cannabinoid receptor 1 [12] = target: T4, Cannabinoid receptor 1; assay: Agonist activity at human recombinant CB1 receptor expressed in CHO cell membranes assessed as stimulation of [35S]GTPgammaS binding relative to basal level; type: functional
In short: (§4)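 Membranes from CHO cells stably expressing human CB1 or CB2, 50 µg protein per well, in Tris buffer with 100 mM NaCl, 5 mM MgCl2, 1 mM DTT, 1 mM EDTA, 0.1% BSA, pH 7.4. Incubated 60 min at 30°C with 0.1 nM [35S]GTPγS, 30 µM GDP and compound in DMSO. Nonspecific binding defined with 30 µM GTPγS. Filtration and scintillation counting. Percent change relative to DMSO control, n=6. EC50/Emax from sigmoidal fit.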

Homo sapiens [13] = species on record: Homo sapiens; assay: Selectivity index, ratio of Ki for human recombinant CB2 receptor to Ki for human recombinant CB1 receptor
[14] = target: Transient receptor potential cation channel subfamily A member 1 (Rattus norvegicus) (UniProt Q6RI86); assay: Agonist activity at rat recombinant TRPA1 expressed in HEK293 cells assessed as increase in intracellular calcium level by fluorescence assay relative to isothiocyanate; type: cell-based; in short: as §2
Chain of Transient receptor potential cation channel subfamily A member 1 (Rattus norvegicus) (Q6RI86 whole entry): as the sequence (Q6RI86 whole entry) above

Mus musculus [15] = assay: Antinociceptive activity in Swiss-Webster mouse assessed as reduction in second phase of formalin-induced nociceptive behavior at 3 and 4 mg/kg, ip; type: functional, organism-based; design: dose 4 mg/kg; in short: as §1
Cannabinoid receptor 1 [16] = target: T4, Cannabinoid receptor 1; assay: Agonist activity at human recombinant CB1 receptor expressed in CHO cell membranes by [35S]GTPgammaS binding assay; type: functional; in short: as §4
Cannabinoid receptor 2 [17] = target: T3, Cannabinoid receptor 2; assay: Agonist activity at human recombinant CB2 receptor expressed in CHO cell membranes assessed as stimulation of [35S]GTPgammaS binding relative to basal level; type: functional; in short: as §4
Cannabinoid receptor 2 [18] = target: T3, Cannabinoid receptor 2; assay: Agonist activity at human recombinant CB2 receptor expressed in CHO cell membranes by [35S]GTPgammaS binding assay; type: functional; in short: as §4

## C=CCNC(=O)CCCCCCCOc1cc(O)cc(C(C)(C)CCCCCC)c1
[1]
  IC50: 188000 nM
[2]
  IC50: 7400 nM
Mus musculus [3]
  Activity: Active
Mus musculus [4]
  Activity: Toxic
Homo sapiens [5]
  Ratio Ki: 0.98
[6]
  IC50: 23900 nM
Cannabinoid receptor 2 [7]
  Ki: 7.36 nM
[8]
  EC50: 2700 nM
[9]
  EC50: 6900 nM
[10]
  Efficacy: 18.6%
Cannabinoid receptor 1 [11]
  Ki: 7.22 nM
Cannabinoid receptor 1 [12]
  Emax: 60.6%
Homo sapiens [13]
  Ratio Ki: 1.02
[14]
  Efficacy: 51.3%
Mus musculus [15]
  Activity: Active
Cannabinoid receptor 1 [16]
  EC50: 138 nM
Cannabinoid receptor 2 [17]
  Emax: 13.4%
Cannabinoid receptor 2 [18]
  EC50: 44.7 nM
